Calls of active or inactive are those of the source. No cut-off for these calls is given here.
Legend:
Homo sapiens = species on record: Homo sapiens; experiment: Cytotoxicity against human SHG44 at 50 uM after 24 hrs by cell counting kit-8 assay; format: functional
Outline: (§1)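 SHG-44 glioblastoma cells were maintained in DMEM with 10% FBS and penicillin/streptomycin at 37 °C under 5% CO2. They were seeded at 5000/well in DMEM with 1% FBS and grown overnight, then exposed for 24 h to compound (0.1–100 μM) or 0.1% DMSO vehicle. CCK-8 was added for 2 h at 37 °C and A450 read. Results were from triplicates, expressed as % of vehicle.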

[1] = Antiproliferative activity against human SHG44 cells after 24 hrs by cell counting kit-8 assay; format: functional, cell-based; details: SHG-44, 24 h; outline: as §1
[2] = Growth inhibition of human SHG44 at 10 uM after 24 hrs by cell counting kit-8 assay; format: functional; details: SHG-44, 24 h, read-out: GI; outline: as §1
SHG44 = experiment: Antiproliferative activity against human SHG44 cells at 0.1 to 100 uM after 24 hrs by cell counting kit-8 assay; format: functional, cell-based; outline: as §1

SMILES | Activity (Homo sapiens) | IC50 [1] | inhibition of growth at 10 µM [2] | Activity (SHG44)
CCCCCCCCCCC[C@@H](O)[C@H](C)N [XETOAMINOL C] | Active | 4.5 µM | 100% | 
CCCCCCCCC[C@@H](O)[C@H](C)N | Active | 7.96 µM | 80% | 
CC(C)CCCCCCC[C@H](O)[C@@H](C)N | Active |  |  | inactive
CCC/C=C\CCCC[C@H](O)[C@@H](C)N | Active |  |  | inactive
CCCCCCCCC[C@H](O)[C@H](N)CO | Active | 4.41 µM | 60% | 
CCCCCCCCC[C@H](O)[C@@H](C)N | Active |  |  | 

From ChEMBL document CHEMBL1833911, “Diastereoselective synthesis and bioactivity of long-chain anti-2-amino-3-alkanols” (Eur J Med Chem, 2011)
